Assay results published in ChEMBL document CHEMBL4706495, “A novel class of small molecule inhibitors with radioprotective properties” (Eur J Med Chem, 2020).

What was measured:
HeLa [1] = assay: Cytotoxicity against human HeLa cells assessed as cell viability at 100 uM measured after 48 hrs by WST-1 assay relative to control; assay type: functional; settings: read-out: Activity
Summary of the method: (§1)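 Ten-line human panel (9 cancer, 1 non-cancerous). Cells were seeded at a pre-established optimal density (500–30 × 10³ per well) and settled overnight. Compounds came from 10 mM DMSO stocks and were tested at two concentrations. WST-1 readout followed the manufacturer's protocol at the end of cultivation. Viability is expressed as % of untreated control cells, mean of three independent experiments.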

SAOS-2 [2] = assay: Cytotoxicity against human SAOS-2 cells assessed as cell viability at 100 uM measured after 48 hrs by WST-1 assay relative to control; assay type: functional; settings: read-out: Activity; summary of the method: as §1
Jurkat [3] = assay: Cytotoxicity against human Jurkat cells assessed as cell viability at 100 uM measured after 48 hrs by WST-1 assay relative to control; assay type: functional; settings: read-out: Activity; summary of the method: as §1
Mus musculus [4] = assay: Radioprotective activity in C57Bl/6 mouse assessed as average body weight at 100 mg/kg, ip administered 5 min prior to gamma-irradation at 8.5 Gy and measured immediately (reference value: 25.4 +/- 2.6 g); assay type: functional
A549 [5] = assay: Cytotoxicity against human A549 cells assessed as cell viability at 100 uM measured after 48 hrs by WST-1 assay relative to control; assay type: functional; settings: read-out: Activity; summary of the method: as §1
A549 [6] = assay: Cytotoxicity against human A549 cells assessed as cell viability at 10 uM measured after 48 hrs by WST-1 assay relative to control; assay type: functional; settings: read-out: Activity; summary of the method: as §1
Mus musculus [7] = assay: Radioprotective activity in C57Bl/6 mouse assessed as average body weight at 100 mg/kg, ip administered 5 min prior to gamma-irradation at 8.5 Gy and measured after 30 days; assay type: functional
[8] = Toxicity in C57Bl/6 mouse assessed as average body weight at 100 mg/kg, ip and measured immediately (reference value: 26.3 +/- 2.4 g); assay type: organism-based; settings: in vivo
[9] = Toxicity in C57Bl/6 mouse assessed as mouth death at 100 mg/kg, ip measured after 30 days; assay type: organism-based; settings: in vivo, 720 h, time 30 day
Summary of the method: (§2)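 Safety in C57Bl/6 mice (27 ± 3 g) given a single 100 mg/kg i.p. injection without irradiation. Deaths, adverse effects and body weight followed over 30 days against an untreated control group. Weight reported as change from day 0.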

[10] = Toxicity in C57Bl/6 mouse assessed as average body weight at 100 mg/kg, ip measured after 30 days (reference value: 27 +/ 3.2 g); assay type: organism-based; settings: in vivo, 720 h, time 30 day
MOLT-4 [11] = assay: Cytotoxicity against human MOLT-4 cells assessed as cell viability at 100 uM measured after 48 hrs by WST-1 assay relative to control; assay type: functional; settings: read-out: Activity; summary of the method: as §1
PANC-1 [12] = assay: Cytotoxicity against human PANC-1 cells assessed as cell viability at 10 uM measured after 48 hrs by WST-1 assay relative to control; assay type: functional; settings: read-out: Activity; summary of the method: as §1
A549 [13] = assay: Cytotoxicity against human A549 cells assessed as maximum tolerated concentration incubated for 24 hrs by MTT assay; assay type: functional
Summary of the method: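 A-549 cells in DMEM with 10% FBS and 1% penicillin-streptomycin, left to attach overnight. Compounds made up in PBS, serially diluted in DMEM, incubated 24 h, then viability read by MTT reduction against untreated controls on each plate. MTC taken as the highest concentration showing no significant difference from non-treated control (t-test).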

[14] = Cytotoxicity against human MRC5 cells assessed as cell viability at 10 uM measured after 48 hrs by WST-1 assay relative to control; assay type: cell-based; settings: read-out: Activity; summary of the method: as §1
Mus musculus [15] = assay: Radioprotective activity in C57Bl/6 mouse assessed as median survival time at 100 mg/kg, ip administered 5 min prior to gamma-irradation at 8.5 Gy and measured after 30 days (reference value: 12 days); assay type: functional
A2780 [16] = assay: Cytotoxicity against human A2780 cells assessed as cell viability at 100 uM measured after 48 hrs by WST-1 assay relative to control; assay type: functional; settings: read-out: Activity; summary of the method: as §1
[17] = Cytotoxicity against human MRC5 cells assessed as cell viability at 100 uM measured after 48 hrs by WST-1 assay relative to control; assay type: cell-based; settings: read-out: Activity; summary of the method: as §1
MCF7 [18] = assay: Cytotoxicity against human MCF7 cells assessed as cell viability at 10 uM measured after 48 hrs by WST-1 assay relative to control; assay type: functional; settings: read-out: Activity; summary of the method: as §1
MCF7 [19] = assay: Cytotoxicity against human MCF7 cells assessed as cell viability at 100 uM measured after 48 hrs by WST-1 assay relative to control; assay type: functional; settings: read-out: Activity; summary of the method: as §1
A2780 [20] = assay: Cytotoxicity against human A2780 cells assessed as cell viability at 10 uM measured after 48 hrs by WST-1 assay relative to control; assay type: functional; settings: read-out: Activity; summary of the method: as §1
[21] = Toxicity in C57Bl/6 mouse assessed as change in body weight at 100 mg/kg, ip measured after 30 days (reference value: 103 +/- 12 %); assay type: organism-based; settings: in vivo, 720 h, time 30 day
HeLa [22] = assay: Cytotoxicity against human HeLa cells assessed as cell viability at 10 uM measured after 48 hrs by WST-1 assay relative to control; assay type: functional; settings: read-out: Activity; summary of the method: as §1
[23] = Toxicity in C57Bl/6 mouse assessed as adverse effects at 100 mg/kg, ip measured after 30 days; assay type: organism-based; settings: in vivo, 720 h, time 30 day; summary of the method: as §2
PANC-1 [24] = assay: Cytotoxicity against human PANC-1 cells assessed as cell viability at 100 uM measured after 48 hrs by WST-1 assay relative to control; assay type: functional; settings: read-out: Activity; summary of the method: as §1
Jurkat [25] = assay: Cytotoxicity against human Jurkat cells assessed as cell viability at 10 uM measured after 48 hrs by WST-1 assay relative to control; assay type: functional; settings: read-out: Activity; summary of the method: as §1
SAOS-2 [26] = assay: Cytotoxicity against human SAOS-2 cells assessed as cell viability at 10 uM measured after 48 hrs by WST-1 assay relative to control; assay type: functional; settings: read-out: Activity; summary of the method: as §1
Mus musculus [27] = assay: Radioprotective activity in C57Bl/6 mouse assessed as body weight gain at 100 mg/kg, ip administered 5 min prior to gamma-irradation at 8.5 Gy measured after 30 days relative to control; assay type: functional
MOLT-4 [28] = assay: Cytotoxicity against human MOLT-4 cells assessed as cell viability at 10 uM measured after 48 hrs by WST-1 assay relative to control; assay type: functional; settings: read-out: Activity; summary of the method: as §1
HT-29 [29] = assay: Cytotoxicity against human HT-29 cells assessed as cell viability at 100 uM measured after 48 hrs by WST-1 assay relative to control; assay type: functional; settings: read-out: Activity; summary of the method: as §1
A549 [30] = assay: Cytotoxicity against human A549 cells assessed as reduction in cell viability incubated for 24 hrs by MTT assay; assay type: functional, cell-based; settings: A549, 24 h
Summary of the method: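 A-549 cells in DMEM with 10% FBS and 1% penicillin-streptomycin were attached overnight. Compounds were prepared in PBS and serially diluted in DMEM, then incubated 24 h. Viability was read by colorimetric MTT reduction against an untreated control on each plate (100%). IC50 came from four-parameter nonlinear regression of the log concentration-response curve, mean ± SEM. MTC is the highest concentration not differing from control (t-test).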

MOLT-4 [31] = assay: Radioprotective activity against gamma irradiation-induced apoptosis in human MOLT-4 cells assessed as viable cells at 100 uM pretreated with compound for 1 hr followed by gamma irradiation and measured after 24 hrs by annexinV/propidium iodide staining based flow cytometry (reference value: 40 %); assay type: functional; settings: MOLT-4, light or radiation study, time 25 hrs, read-out: Activity
HT-29 [32] = assay: Cytotoxicity against human HT-29 cells assessed as cell viability at 10 uM measured after 48 hrs by WST-1 assay relative to control; assay type: functional; settings: read-out: Activity; summary of the method: as §1
[33] = Immuno-toxicity in C57Bl/6 mouse assessed as decrease in absolute number of lymphocytes at 100 mg/kg, ip measured after 12 days post-treatment by flow cytometry; assay type: organism-based; settings: in vivo, 288 h, time 12 day

## C=CCc1ccc(OCC(O)CN2CCN(CCO)CC2)c(OC)c1 (stereo not drawn)
HeLa [1]
  viability at 100 µM: 99%
SAOS-2 [2]
  viability at 100 µM: 75%
Jurkat [3]
  viability at 100 µM: 83%
Mus musculus [4]
  Activity: 25.1 g
A549 [5]
  viability at 100 µM: 105%
A549 [6]
  viability at 10 µM: 91%
Mus musculus [7]
  Activity: 27.3 g
[8]
  Activity: 25.7 g
[9]
  Activity: Non-Toxic
[10]
  Activity: 27 g
MOLT-4 [11]
  viability at 100 µM: 65%
PANC-1 [12]
  viability at 10 µM: 101%
A549 [13]
  MTD: 0.2 mM
[14]
  viability at 48 h, 10 µM: 94%
Mus musculus [15]
  MST: 12 days
A2780 [16]
  viability at 100 µM: 85%
[17]
  viability at 48 h, 100 µM: 103%
MCF7 [18]
  viability at 10 µM: 99%
MCF7 [19]
  viability at 100 µM: 89%
A2780 [20]
  viability at 10 µM: 97%
[21]
  Activity: 105%
HeLa [22]
  viability at 10 µM: 100%
[23]
  Activity: Non-Toxic
PANC-1 [24]
  viability at 100 µM: 116%
Jurkat [25]
  viability at 10 µM: 110%
SAOS-2 [26]
  viability at 10 µM: 112%
Mus musculus [27]
  Activity: 103%
MOLT-4 [28]
  viability at 10 µM: 104%
HT-29 [29]
  viability at 100 µM: 102%
A549 [30]
  IC50: 1.12 mM
MOLT-4 [31]
  viability at 100 µM: 52%
HT-29 [32]
  viability at 10 µM: 109%
[33]
  Activity: Toxic
